From ChEMBL document CHEMBL1151941, “Inhibition of influenza virus infections by sialylgalactose-binding peptides selected from a phage library” (J Med Chem, 2009)
pIC50, pKd: −log10 of the molar value. Activity calls are given as the source filed them. The rule behind the calls is not given here. Where a SMILES comes first, the peptide text is derived from it. The star is where a group is joined. Stearoyl = CCCCCCCCCCCCCCCCCC(=O)*

How the values were obtained:
Influenza A virus = assay: Antiviral activity against Influenza A virus (A/Puerto Rico/8/34(H1N1)) infected in MDCK cells after 30 mins by crystal violet-based plaque assay; type: functional, organism-based; conditions: A/Puerto Rico/8/1934(H1N1), 0.5 h
Method in brief: (§1)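 MDCK cells in 6-well plates were exposed for 30 min at 37 °C, 5% CO2, to 0.2 mL virus (50-200 pfu) with C18-peptide from PBS stock (2 or 10 mM). After a PBS wash, cells were overlaid with 0.6% agarose/MEM (DEAE-dextran, HEPES, acetyltrypsin, BSA) for 2 days. Living cells were stained and plaques counted. IC50 is the concentration giving 50% inhibition.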

[1] = Critical micellar concentration of the compound; type: physicochemical
Method in brief: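 N-stearoyl peptide amide was suspended in PBS containing 1 μM N-phenyl-1-naphthylamine and diluted to 1 nM-0.1 mM. Fluorescence (ex 350, em 450 nm) was read at 25 °C. The cmc is taken at the intersection of two straight lines in the intensity-versus-concentration plot.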

[2] = Binding affinity to ganglioside GM3 at 10 uM
[3] = Binding affinity to ganglioside GM3 by ELISA relative to wild type fd phage clone
Method in brief: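 GM3 monolayer was transferred from TBS (20 °C, 30 mN m-1) onto a BSA-blocked plastic plate. Phage clones (0.05-5 nM in TBS) were incubated 30 min at 4 °C. Detection used anti-fd antibody, then peroxidase anti-rabbit IgG (each 1 h, 4 °C), with o-phenylenediamine. ΔA was read at 492 nm in triplicate and expressed relative to wild-type fd phage.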

[4] = Binding affinity to ganglioside GalCer by quartz crystal microbalance method; conditions: for pKd: read-out: Kd
[5] = Binding affinity to ganglioside GlcCer by quartz crystal microbalance method; conditions: for pKd: read-out: Kd
[6] = Binding affinity to ganglioside 6'GM3 by quartz crystal microbalance method; conditions: for pKd: read-out: Kd
[7] = Binding affinity to ganglioside GM3 by quartz crystal microbalance method; conditions: for pKd: read-out: Kd
H3N2 subtype = assay: Antiviral activity against Influenza A virus (A/Aichi/2/1968(H3N2)) infected in MDCK cells after 30 mins by crystal violet-based plaque assay; type: functional, organism-based; conditions: 0.5 h; method in brief: as §1
[8] = Ratio of Kd for ganglioside GM3 to Kd for ganglioside GalCer
B16 [9] = assay: Binding affinity to ganglioside GM3 in mouse B16 cells at 1 to 10 nM by flow cytometry; type: cell-based
Method in brief: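 B16 monolayer cells (2×10^5) were given serially diluted phage (0.5-10 nM) in 1% BSA/PBS for 1 h on ice. After washes, they were labelled with anti-fd antibody and then FITC anti-rabbit IgG (each 0.5 h on ice) and analysed by flow cytometry.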

B16 [10] = assay: Inhibition of binding affinity to ganglioside GM3 in mouse B16 cells pretreated with neuraminidase at pH 6.5 at 10 nM by flow cytometry; type: cell-based
Method in brief: (§2)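 Sialic acid was removed from B16 cells (2×10^5) with 0.05 units Arthrobacter ureafaciens neuraminidase for 90 min at 37 °C, pH 6.5 or 7.4. After three washes, cells took 10 nM phage and were labelled with anti-fd antibody and FITC-conjugated antibody for flow cytometry.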

B16 [11] = assay: Inhibition of binding affinity to ganglioside GM3 in mouse B16 cells pretreated with neuraminidase at pH 7.4 at 10 nM by flow cytometry; type: cell-based; method in brief: as §2
B16 [12] = assay: Inhibition of binding affinity to ganglioside GM3 in mouse B16 cells at 10 nM by flow cytometry in presence of 1 mM Neu5Ac; type: cell-based
Method in brief: (§3)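 B16 cells (2×10^5) were incubated 1 h on ice with phage (10 nM) with or without 1 mM Neu5Ac, Glc or GlcU. They were washed in 1% BSA/PBS, labelled with anti-fd antibody and FITC-conjugated antibody, and analysed by flow cytometry.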

[13] = Ratio of Kd for ganglioside GM3 to Kd for ganglioside 6'GM3
B16 [14] = assay: Inhibition of binding affinity to ganglioside GM3 in mouse B16 cells at 10 nM by flow cytometry in presence of GlcU; type: cell-based; method in brief: as §3
[15] = Selectivity ratio of Kd for ganglioside GalCer to Kd for ganglioside GM3
[16] = Ratio of Kd for ganglioside GM3 to Kd for ganglioside GlcCer
B16 [17] = assay: Inhibition of binding affinity to ganglioside GM3 in mouse B16 cells at 10 nM by flow cytometry in presence of Glc; type: cell-based; method in brief: as §3

CCCCCCCCCCCCCCCCCC(=O)NCC(=O)N[C@@H](C)C(=O)N[C@@H](Cc1c[nH]c2ccccc12)C(=O)N[C@@H](Cc1ccc(O)cc1)C(=O)N[C@@H](CCCCN)C(=O)NCC(=O)N[C@@H](CCCNC(=N)N)C(=O)N[C@@H](C)C(=O)N[C@@H](CCCNC(=N)N)C(=O)N1CCC[C@H]1C(=O)N[C@H](C(=O)N[C@@H](CO)C(=O)N[C@@H](C)C(=O)N[C@H](C(=O)N[C@@H](C)C(N)=O)C(C)C)C(C)C (Stearoyl-GAWYKGRARPVSAVA-NH2)
pIC50 (Influenza A virus): 4.28 | CMC [1]: 0.8 µM

H-DFRRLPGAFWQLRQP-OH
Activity [2]: 119 ng/cm2

H-LWRPVLFHSAVRALG-OH
fold change (FC) [3]: 1.7

CCCCCCCCCCCCCCCCCC(=O)NCC(=O)N[C@@H](Cc1c[nH]c2ccccc12)C(=O)N[C@@H](Cc1c[nH]c2ccccc12)C(=O)N[C@@H](Cc1ccc(O)cc1)C(=O)N[C@@H](CCCCN)C(=O)NCC(=O)N[C@@H](CCCNC(=N)N)C(=O)N[C@@H](C)C(=O)N[C@@H](CCCNC(=N)N)C(=O)N[C@@H](C)C(=O)N[C@H](C(=O)N[C@@H](CO)C(=O)N[C@@H](C)C(=O)N[C@H](C(=O)N[C@@H](C)C(N)=O)C(C)C)C(C)C (Stearoyl-GWWYKGRARAVSAVA-NH2)
pIC50 (Influenza A virus): 4.05 | CMC [1]: 0.8 µM

H-RAVWRHSVATPSHSV-NH2
pIC50 (Influenza A virus): < 3.30

CC(C)C[C@H](NC(=O)[C@H](CO)NC(=O)[C@H](CC(=O)O)NC(=O)[C@H](Cc1ccccc1)NC(=O)[C@H](C)NC(=O)[C@H](C)NC(=O)[C@H](CCCN)NC(=O)[C@H](C)NC(=O)[C@@H]1CCCN1C(=O)[C@H](CC(=O)O)NC(=O)[C@H](CC(=O)O)NC(=O)CNC(=O)[C@H](CCC(=O)O)NC(=O)[C@H](C)N)C(=O)N[C@@H](CCC(N)=O)C(=O)O
Kd [4]: Not Active | Kd [5]: Not Active | Kd [6]: Not Active | Kd [7]: Not Active

H-LSWPLHAGRGFRWVS-OH
fold change (FC) [3]: 0.9

CCCCCCCCCCCCCCCCCC(=O)N[C@@H](CCCNC(=N)N)C(=O)N[C@@H](C)C(=O)N[C@H](C(=O)N[C@@H](Cc1c[nH]c2ccccc12)C(=O)N[C@@H](CCCNC(=N)N)C(=O)N[C@@H](Cc1cnc[nH]1)C(=O)N[C@@H](CO)C(=O)N[C@H](C(=O)N[C@@H](C)C(=O)N[C@H](C(=O)N1CCC[C@H]1C(=O)N[C@@H](CO)C(=O)N[C@@H](Cc1cnc[nH]1)C(=O)N[C@@H](CO)C(=O)N[C@H](C(N)=O)C(C)C)[C@@H](C)O)C(C)C)C(C)C (Stearoyl-RAVWRHSVATPSHSV-NH2)
pIC50 (Influenza A virus): 5.19 | pIC50 (H3N2 subtype): 4.17 | CMC [1]: 0.8 µM

CCCCCCCCCCCCCCCCCC(=O)N[C@@H](C)C(=O)N[C@H](C(=O)N[C@@H](C)C(=O)N[C@@H](CO)C(=O)N[C@H](C(=O)N1CCC[C@H]1C(=O)N[C@@H](CCCNC(=N)N)C(=O)N[C@@H](C)C(=O)N[C@@H](CCCNC(=N)N)C(=O)NCC(=O)N[C@@H](CCCCN)C(=O)N[C@@H](Cc1ccc(O)cc1)C(=O)N[C@@H](Cc1c[nH]c2ccccc12)C(=O)N[C@@H](Cc1c[nH]c2ccccc12)C(=O)NCC(N)=O)C(C)C)C(C)C (Stearoyl-AVASVPRARGKYWWG-NH2)
pIC50 (Influenza A virus): 4.36 | pIC50 (H3N2 subtype): 4.77 | CMC [1]: 0.8 µM

H-GWWYKGRARPVSAVA-OH
Activity [2]: 39 ng/cm2 | fold change (FC) [3]: 2.1 | Ratio [8]: 0.15 | Activity (B16 [9]): Active | inhibition (B16 [10]): Active | inhibition (B16 [11]): inactive | inhibition (B16 [12]): 61% | Ratio [13]: 1 | inhibition (B16 [14]): 46% | pKd [4]: 5.01 | pKd [5]: < 4.15 | Ratio [15]: 6.5 | Ratio [16]: < 0.02 | inhibition (B16 [17]): inactive | pKd [6]: 5.82 | pKd [7]: 5.82

CCCCCCCCCCCCCCCCCC(=O)N[C@@H](C)C(=O)N[C@@H](CCC(=O)O)C(=O)N[C@H](C(=O)N[C@H](C(=O)N[C@@H](CCC(=O)O)C(=O)N[C@@H](CO)C(=O)N[C@@H](CS)C(=O)N[C@@H](CC(C)C)C(=O)N[C@@H](C)C(=O)N[C@@H](CCCCN)C(=O)N1CCC[C@H]1C(=O)N[C@@H](Cc1cnc[nH]1)C(=O)N[C@H](C(=O)N[C@@H](CCC(=O)O)C(=O)N[C@@H](CC(N)=O)C(N)=O)[C@H](C)O)C(C)C)[C@@H](C)O
pIC50 (Influenza A virus): 4.18 | pIC50 (H3N2 subtype): < 4.00 | CMC [1]: 0.8 µM

H-RAVWRHSVATPSHSV-OH
fold change (FC) [3]: 1.5 | Ratio [8]: < 0.006 | Ratio [13]: 0.2 | pKd [4]: < 4.15 | pKd [5]: < 4.15 | Ratio [16]: < 0.006 | pKd [6]: 5.70 | pKd [7]: 6.39

H-QQLVYNWWAVSSARR-OH
fold change (FC) [3]: 1.1

H-GWYSSRHYVRSLNGL-OH
fold change (FC) [3]: 1.4

CCCCCCCCCCCCCCCCCC(=O)NCC(=O)N[C@@H](Cc1c[nH]c2ccccc12)C(=O)N[C@@H](Cc1c[nH]c2ccccc12)C(=O)N[C@@H](Cc1ccc(O)cc1)C(=O)N[C@@H](CCCCN)C(=O)NCC(=O)N[C@@H](CCCNC(=N)N)C(=O)N[C@@H](C)C(=O)N[C@@H](CCCNC(=N)N)C(=O)N1CCC[C@H]1C(=O)N[C@H](C(=O)N[C@@H](CO)C(=O)N[C@@H](C)C(=O)N[C@H](C(=O)N[C@@H](C)C(N)=O)C(C)C)C(C)C (Stearoyl-GWWYKGRARPVSAVA-NH2)
pIC50 (Influenza A virus): 5.49 | pIC50 (H3N2 subtype): < 5.00 | CMC [1]: 0.8 µM

H-WRGVYFGDRWLGSQP-OH
fold change (FC) [3]: 1.6

CCCCCCCCCCCCCCCCCC(=O)N[C@@H](CC(=O)O)C(=O)N[C@@H](Cc1ccccc1)C(=O)N[C@@H](CCCNC(=N)N)C(=O)N[C@@H](CCCNC(=N)N)C(=O)N[C@@H](CC(C)C)C(=O)N1CCC[C@H]1C(=O)NCC(=O)N[C@@H](C)C(=O)N[C@@H](Cc1ccccc1)C(=O)N[C@@H](Cc1c[nH]c2ccccc12)C(=O)N[C@@H](CCC(N)=O)C(=O)N[C@@H](CC(C)C)C(=O)N[C@@H](CCCNC(=N)N)C(=O)N[C@@H](CCC(N)=O)C(=O)N1CCC[C@H]1C(N)=O (Stearoyl-DFRRLPGAFWQLRQP-NH2)
pIC50 (Influenza A virus): 4.28 | pIC50 (H3N2 subtype): 4.72 | CMC [1]: 0.8 µM

H-GWWYKGRARPVSAVA-NH2
pIC50 (Influenza A virus): < 3.30
